The target in experiment [1] is T1, Adenosine deaminase (Bos taurus, UniProt P56658).
T1 sequence (P56658 whole entry): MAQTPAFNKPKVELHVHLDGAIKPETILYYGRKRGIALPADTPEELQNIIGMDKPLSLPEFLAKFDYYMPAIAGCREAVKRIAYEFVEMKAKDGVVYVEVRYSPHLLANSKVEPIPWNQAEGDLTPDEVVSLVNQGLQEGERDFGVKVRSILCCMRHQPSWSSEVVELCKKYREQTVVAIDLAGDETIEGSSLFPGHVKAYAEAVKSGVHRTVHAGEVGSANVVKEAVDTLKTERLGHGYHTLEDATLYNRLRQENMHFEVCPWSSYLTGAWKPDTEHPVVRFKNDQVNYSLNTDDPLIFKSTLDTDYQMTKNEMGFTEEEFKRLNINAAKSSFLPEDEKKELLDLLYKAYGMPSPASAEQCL
In words: Inhibitory activity against calf intestinal Adenosine deaminase (ADA).

Experiment [2] can be described thus: Inhibitory activity against porcine heart Adenylate deaminase (AMPDA). Also on record: species or system Sus scrofa. The gist of the method: (§1)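 Values are reported as Ki against porcine heart AMPDA, determined by a procedure described in earlier work.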
Experiment [3] is described as follows: Compound was evaluated for its inhibitory activity against porcine heart adenylate deaminase (AMPDA). Also on record: species or system Sus scrofa. The gist of the method: as §1
Experiment [4] concerns the target T1, Adenosine deaminase. Put plainly: Compound was evaluated for its inhibitory activity against calf intestinal Adenosine deaminase (ADA).

A value given as a limit tells only on which side of the number the result lay.

For orientation: Ki means a measure of affinity in units of concentration, obtained from inhibition or displacement. Lower therefore signals higher affinity.

On to `O=C(O)Cc1cccc(Cn2cnc3c2NC=NCC3O)c1` (stereo unspecified), for which the values for the Ki in experiment [1] and in experiment [2] were more than 7.5 µM and 11.2 µM, respectively.

Regarding `COC(=O)c1cc(C)ccc1CCCn1cnc2c1NC=NCC2O` (stereo unspecified), the inhibition constant Ki was determined as 0.04 µM in experiment [1] and 1.6 µM in experiment [2].

Take `COC(=O)c1ccc2ccccc2c1CCCn1cnc2c1NC=NCC2O` (stereo unspecified): the inhibitory constant (Ki) turned out to be 0.18 µM in experiment [1] and 8.3 µM in experiment [2].

For `COc1ccc(C(=O)O)cc1CCn1cnc2c1NC=NCC2O` (stereo unspecified), the inhibitory constant (Ki) is more than 7.5 µM in experiment [1] and 0.48 µM in experiment [2].

`O=C(O)c1cc(CCn2cnc3c2NC=NCC3O)cc(-c2ccc(Cl)cc2)c1` (stereo unspecified): the Ki is more than 7.5 µM in experiment [1] and 0.29 µM in experiment [2].

Regarding `O=C(O)Cc1cccc(CCn2cnc3c2NC=NCC3O)c1` (stereo unspecified), the Ki in experiment [1] was more than 500 µM; in experiment [2], 44.1 µM.

As for `COC(=O)c1ccccc1OCCn1cnc2c1NC=NCC2O` (stereo unspecified), the Ki in experiment [1] amounted to 2.3 µM; in experiment [2] it was 60.6 µM.

With `O=C(O)c1ccc(Cn2cnc3c2NC=NCC3O)cc1` (stereo unspecified), the inhibition constant Ki in experiment [1] is more than 7.5 µM; in experiment [2], more than 125 µM.

As to `CCOC(=O)c1cc(CCn2cnc3c2NC=NCC3O)cc(-c2ccccc2)c1` (stereo unspecified), the values for the Ki in experiment [1] and in experiment [2] were more than 7.5 µM and 18 µM, respectively.

As to `O=C(O)c1ccc2ccccc2c1CCCn1cnc2c1NC=NCC2O` (stereo unspecified), the Ki was 1.8 µM in experiment [1] and 6.3 µM in experiment [2].

As for `O=C(O)c1ccc(CCn2cnc3c2NC=NCC3O)s1` (stereo unspecified), the inhibition constant (Ki) was more than 7.5 µM in experiment [1] and 9.5 µM in experiment [2].

As for `COC(=O)c1ccc(C)c(CCCn2cnc3c2NC=NCC3O)c1` (stereo unspecified), the values for the inhibition constant (Ki) in experiment [1] and in experiment [2] were 0.08 µM and 22 µM, respectively.

On to `Cc1ccc(C(=O)O)cc1CCn1cnc2c1NC=NCC2O` (stereo unspecified), for which the Ki in experiment [1] is more than 100 µM; in experiment [2], 0.1 µM.

For `CCOC(=O)Cc1cccc(Cn2cnc3c2NC=NCC3O)c1` (stereo unspecified), the Ki stood at 5.6 µM in experiment [1] and 15.9 µM in experiment [2].

With `O=C(O)Cc1ccc(Cn2cnc3c2NC=NCC3O)cc1` (stereo unspecified), the inhibitory constant (Ki) in experiment [1] was more than 500 µM; in experiment [2] it was 92.2 µM.

Turning to `O=C(O)c1cc(CCn2cnc3c2NC=NCC3O)cc(-c2cccc(Cl)c2)c1` (stereo unspecified), the Ki in experiment [1] is more than 7.5 µM; in experiment [2], 0.18 µM.

In the case of `COC(=O)c1ccc(OC)c(CCCn2cnc3c2NC=NCC3O)c1` (stereo unspecified), the values for the Ki in experiment [1] and in experiment [2] were 0.13 µM and 52.8 µM, respectively.

`COC(=O)Cc1ccc(Cn2cnc3c2NC=NCC3O)cc1` (stereo unspecified): the values for the Ki in experiment [1] and in experiment [2] were 6.7 µM and 92.6 µM, respectively.

As for `COc1ccc(C(=O)O)cc1CCCn1cnc2c1NC=NCC2O` (stereo unspecified), the Ki in experiment [1] is 5.6 µM; in experiment [2], 4.2 µM.

As for `COC(=O)c1cccc(CCn2cnc3c2NC=NCC3O)c1` (stereo unspecified), the Ki is more than 7.5 µM in experiment [1] and 16 µM in experiment [2].

On to `Cc1ccc(C(=O)O)c(CCCn2cnc3c2NC=NCC3O)c1` (stereo unspecified), for which the inhibition constant Ki came to 5.2 µM in experiment [1] and 24 µM in experiment [2].

For the molecule `O=C(O)c1cccc(CCn2cnc3c2NC=NCC3O)c1` (stereo unspecified), the Ki in experiment [1] was more than 7.5 µM; in experiment [2], 0.51 µM.

In the case of `CCOC(=O)c1ccc(C)c(CCn2cnc3c2NC=NCC3O)c1` (stereo unspecified), the Ki is more than 7.5 µM in experiment [1] and 11 µM in experiment [2].

Turning to `CCOC(=O)c1cc(Br)cc(CCn2cnc3c2NC=NCC3O)c1` (stereo unspecified), the Ki is more than 7.5 µM in experiment [1] and 2.7 µM in experiment [2].

As for `Cc1ccc(C(=O)O)cc1CCCn1cnc2c1NC=NCC2O` (stereo unspecified), the inhibition constant Ki in experiment [1] was 1.2 µM; in experiment [2] it was 5.2 µM.

On to `O=C(O)c1ccc(CCCn2cnc3c2NC=NCC3O)o1` (stereo unspecified), for which the inhibitory constant (Ki) in experiment [1] is more than 7.5 µM; in experiment [2] it was 13.3 µM.

Regarding `COC(=O)c1cccc(CCCn2cnc3c2NC=NCC3O)c1` (stereo unspecified), the Ki is 0.16 µM in experiment [1] and 24.3 µM in experiment [2].

For the molecule `O=C(O)c1cc(CCn2cnc3c2NC=NCC3O)cs1` (stereo unspecified), the Ki in experiment [1] was more than 7.5 µM; in experiment [2] it was 2.2 µM.

Consider `O=C(O)c1c(F)cccc1CCCn1cnc2c1NC=NCC2O` (stereo unspecified), for which the results for the inhibition constant (Ki) in experiment [1] and in experiment [2] were more than 7.5 µM and 9 µM, respectively.

Take `Cc1ccc(C(=O)OCc2ccccc2)cc1CCn1cnc2c1NC=NCC2O` (stereo unspecified): the figures for the inhibitory constant (Ki) in experiment [1] and in experiment [2] were 2.6 µM and 8.1 µM, respectively.

Take `O=C(O)c1cccc(CCCn2cnc3c2NC=NCC3O)c1` (stereo unspecified): the inhibition constant Ki in experiment [1] turned out to be 2.4 µM; in experiment [2], 23.5 µM.

In the case of `CCc1ccc(C(=O)O)cc1CCn1cnc2c1NC=NCC2O` (stereo unspecified), the inhibitory constant (Ki) in experiment [1] is more than 7.5 µM; in experiment [2] it was 0.08 µM.

`CC(C)c1cccc(C(=O)O)c1CCCn1cnc2c1NC=NCC2O` (stereo unspecified): the Ki in experiment [1] was more than 7.5 µM; in experiment [2], 83.1 µM.

In the case of `O=C(O)c1ccccc1SCCn1cnc2c1NC=NCC2O` (stereo unspecified), the inhibition constant (Ki) in experiment [1] is more than 500 µM; in experiment [2], 4.5 µM.

As for `COC(=O)c1ccc(Cn2cnc3c2NC=NCC3O)cc1` (stereo unspecified), the Ki in experiment [1] was found to be 8.7 µM; in experiment [2], 170 µM.

As for `COC(=O)c1ccc(CCn2cnc3c2NC=NCC3O)cc1` (stereo unspecified), the inhibition constant Ki in experiment [1] was found to be 81 µM; in experiment [2], 160 µM.

Consider `O=C(O)c1sccc1CCCn1cnc2c1NC=NCC2O` (stereo unspecified), for which the Ki was 1.4 µM in experiment [1] and 4.8 µM in experiment [2].

As to `O=C(O)c1cc(CCn2cnc3c2NC=NCC3O)ccc1Cl` (stereo unspecified), the results for the Ki in experiment [1] and in experiment [2] were more than 7.5 µM and 0.22 µM, respectively.

Turning to `CCc1cc(CCn2cnc3c2NC=NCC3O)cc(C(=O)O)c1` (stereo unspecified), the Ki was more than 7.5 µM in experiment [1] and 0.06 µM in experiment [2].

For `O=C(O)c1ccccc1CCCn1cnc2c1NC=NCC2O` (stereo unspecified), the inhibitory constant (Ki) in experiment [1] stood at 6.1 µM; in experiment [2], 12.5 µM.

For the molecule `O=C(O)c1cc(CCn2cnc3c2NC=NCC3O)ccc1F` (stereo unspecified), the inhibition constant Ki in experiment [1] is more than 7.5 µM; in experiment [2] it was 0.16 µM.

Regarding `Cc1ccc(CCCn2cnc3c2NC=NCC3O)c(C(=O)O)c1` (stereo unspecified), the inhibition constant Ki in experiment [1] was more than 7.5 µM; in experiment [2] it was 11.8 µM.

For the molecule `COC(=O)c1ccc(C)cc1CCCn1cnc2c1NC=NCC2O` (stereo unspecified), the Ki in experiment [1] is 0.06 µM; in experiment [2], 38 µM.

For `COC(=O)c1ccc(OC)c(CCn2cnc3c2NC=NCC3O)c1` (stereo unspecified), the Ki in experiment [1] was more than 7.5 µM; in experiment [2] it was 21 µM.

For the molecule `O=C(O)c1ccc(CO)c(CCn2cnc3c2NC=NCC3O)c1` (stereo unspecified), the values for the Ki in experiment [1] and in experiment [2] were more than 7.5 µM and 0.35 µM, respectively.

With `COC(=O)c1cccc(C(C)C)c1CCCn1cnc2c1NC=NCC2O` (stereo unspecified), the Ki is more than 7.5 µM in experiment [1] and 14 µM in experiment [2].

Turning to `COC(=O)c1c(F)cccc1CCCn1cnc2c1NC=NCC2O` (stereo unspecified), the Ki in experiment [1] amounted to 0.32 µM; in experiment [2], 1.5 µM.

As to `CC(C)c1cccc(C(=O)O)c1SCCn1cnc2c1NC=NCC2O` (stereo unspecified), the figures for the Ki in experiment [1] and in experiment [2] were more than 7.5 µM and more than 125 µM, respectively.

As for `CCCc1ccc(C(=O)OC)cc1CCn1cnc2c1NC=NCC2O` (stereo unspecified), the Ki in experiment [1] came out at 3.8 µM; in experiment [2], 14 µM.

Take `O=C(O)c1cc(Br)cc(CCn2cnc3c2NC=NCC3O)c1` (stereo unspecified): the figures for the Ki in experiment [1] and in experiment [2] were more than 7.5 µM and 0.08 µM, respectively.

Regarding `O=C(O)c1ccc(Cn2cnc3c2NC=NCC3O)o1` (stereo unspecified), the inhibitory constant (Ki) in experiment [1] was more than 3.4 µM; in experiment [2], 72 µM.

`O=C(O)c1cc(CCn2cnc3c2NC=NCC3O)cc(-c2ccccc2)c1` (stereo unspecified): the Ki in experiment [1] is more than 7.5 µM; in experiment [2] it was 0.07 µM.

For the molecule `CNOC(=O)c1ccc(C)c(CCCn2cnc3c2NC=NCC3O)c1` (stereo unspecified), the inhibitory constant (Ki) in experiment [3] stood at 19.8 µM; in experiment [4], 0.05 µM.

Regarding `O=C(O)c1ccccc1OCCn1cnc2c1NC=NCC2O` (stereo unspecified), the Ki in experiment [1] is 270 µM; in experiment [2], 31.3 µM.

On to `COC(=O)c1ccccc1CCCn1cnc2c1NC=NCC2O` (stereo unspecified), for which the inhibition constant Ki in experiment [1] came to 0.16 µM; in experiment [2] it was 32.7 µM.

Turning to `Cc1ccc(CCn2cnc3c2NC=NCC3O)cc1C(=O)O` (stereo unspecified), the Ki is more than 7.5 µM in experiment [1] and 0.57 µM in experiment [2].

Regarding `O=C(O)c1cccc(OCCn2cnc3c2NC=NCC3O)c1` (stereo unspecified), the inhibitory constant (Ki) is more than 7.5 µM in experiment [1] and 31.8 µM in experiment [2].

Consider `O=C(O)c1cccc(C#CCn2cnc3c2NC=NCC3O)c1` (stereo unspecified), for which the inhibition constant (Ki) in experiment [1] is 2.3 µM; in experiment [2], more than 125 µM.

Turning to `O=C(O)c1cc(CCn2cnc3c2NC=NCC3O)cc(-c2ccc(F)cc2)c1` (stereo unspecified), the Ki in experiment [1] was more than 7.5 µM; in experiment [2], 0.19 µM.

For `COC(=O)c1ccccc1SCCn1cnc2c1NC=NCC2O` (stereo unspecified), the Ki amounted to 11.9 µM in experiment [1] and 37.9 µM in experiment [2].

Regarding `CCOC(=O)c1cc(CC)cc(CCn2cnc3c2NC=NCC3O)c1` (stereo unspecified), the Ki was 8.9 µM in experiment [1] and 6.6 µM in experiment [2].

Consider `CCCc1ccc(C(=O)O)cc1CCn1cnc2c1NC=NCC2O` (stereo unspecified), for which the inhibition constant (Ki) was more than 7.5 µM in experiment [1] and 0.19 µM in experiment [2].

Consider `CCOC(=O)c1cc(CCn2cnc3c2NC=NCC3O)ccc1C` (stereo unspecified), for which the values for the inhibitory constant (Ki) in experiment [1] and in experiment [2] were more than 7.5 µM and 12 µM, respectively.

The values above are taken from ChEMBL document CHEMBL1133716, “AMP deaminase inhibitors. 3. SAR of 3-(carboxyarylalkyl)coformycin aglycon analogues” (J Med Chem, 2000).
